# Measurements taken from ChEMBL document CHEMBL1129302, “Quinazoline antifolate thymidylate synthase inhibitors: gamma-linked L-D, D-D, and D-L dipeptide analogues of 2-desamino-2-methyl-N10-propargyl-5,8-dideazafolic acid (ICI 198583)” (J Med Chem, 1996).
# Where “and” joins values, the source holds several entries; their conditions need not be identical. Identical values can stand only once.
# Legend:
# WIL2 = assay: Inhibitory activity against human W1L2 cell growth; assay type: functional, cell-based
# L1210 (1565) [1] = assay: Inhibitory activity against L1210:1565 cell growth.; assay type: functional, cell-based, Mus musculus
# Thymidylate synthase [2] = target: T1, Thymidylate synthase (Mus musculus, UniProt P07607); assay: Inhibition of Thymidylate synthase activity in L1210 cells; assay type: cell-based
# Method in brief: (§1)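 TS was partially purified from L1210 mouse leukemia cells that overproduce the enzyme through TS gene amplification. Inhibition was assayed with (±)-5,10-methylenetetrahydrofolic acid as cofactor at 200 µM.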
# Thymidylate synthase [3] = target: T1, Thymidylate synthase; assay: Binding affinity against L1210 Thymidylate synthase.; method in brief: as §1
# L1210 [4] = assay: Inhibition of L1210 cell growth; assay type: functional, cell-based, Mus musculus
# Mus musculus = species: Mus musculus; assay: Plasma concentration in mice.; assay type: ADME, organism-based; conditions: in vivo, read-out: Plasma concentration
# L1210 (1565) [5] = assay: Inhibitory activity against L1210:1565 cell growth; assay type: functional, cell-based; conditions: Mus musculus
# L1210 (RD1694) [6] = assay: Inhibitory activity against L1210:RD1694 cell growth.; assay type: functional, cell-based, Mus musculus
# L1210 (RD1694) [7] = assay: Inhibitory activity against L1210:RD1694 cell growth; assay type: functional, cell-based, Mus musculus
# L1210 [8] = assay: Inhibitory activity against L1210 cell growth.; assay type: functional, cell-based, Mus musculus
# T1 sequence (P07607 whole entry): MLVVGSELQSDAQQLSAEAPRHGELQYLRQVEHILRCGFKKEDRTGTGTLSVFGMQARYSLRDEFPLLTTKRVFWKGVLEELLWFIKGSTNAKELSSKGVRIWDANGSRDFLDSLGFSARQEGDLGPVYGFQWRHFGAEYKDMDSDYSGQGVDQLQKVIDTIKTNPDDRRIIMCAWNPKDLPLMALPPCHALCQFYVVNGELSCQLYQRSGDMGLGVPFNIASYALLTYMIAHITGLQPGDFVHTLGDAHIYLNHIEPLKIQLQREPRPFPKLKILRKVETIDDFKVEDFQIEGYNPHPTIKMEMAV
Compound,"IC50 (L1210 (1565) [1]; Mus musculus, L1210 (1565)) [nM]",IC50 (Thymidylate synthase [2]) [nM],"IC50 (L1210 [4]; Mus musculus, L1210) [nM]","IC50 (WIL2; Homo sapiens, WIL2) [nM]",also measured
Cc1nc(O)c2cc(CN(C)c3ccc(C(=O)N[C@@H](CCC(=O)N[C@H](CCC(=O)O)C(=O)O)C(=O)O)cc3)ccc2n1,–,34,3200,–,concentration (Mus musculus): 17 µM
Cc1nc(O)c2cc(CN(C)c3ccc(C(=O)N[C@@H](CCC(=O)N[C@H](CCC(=O)O)C(=O)O)C(=O)O)c(F)c3)ccc2n1,21000,8.8,650,900,–
C#CCN(Cc1ccc2nc(C)nc(O)c2c1)c1ccc(C(=O)N[C@@H](CCC(=O)N[C@@H](CCC(=O)O)C(=O)O)C(=O)O)cc1 [listing 1 of 2 here],–,–,–,–,IC50 (WIL2; wil2): 2400 nM; IC50 (L1210 [4]; l1210): 3400 nM
C#CCN(Cc1cc2c(O)nc(C)nc2cc1C)c1ccc(C(=O)N[C@@H](CCC(=O)N[C@H](CCC(=O)O)C(=O)O)C(=O)O)cc1,7800,1.9,210,230,–
C#CCN(Cc1ccc2nc(C)nc(O)c2c1)c1ccc(C(=O)N[C@@H](CCC(=O)N[C@@H](CCCC(=O)O)C(=O)O)C(=O)O)cc1,–,–,300,–,"IC50 (L1210 (RD1694) [7]; Mus musculus, L1210 (RD1694)): 2900 nM"
Cc1nc(O)c2cc(CN(C)c3ccc(C(=O)N[C@@H](CCC(=O)N[C@H](CCC(=O)O)C(=O)O)C(=O)O)c(F)c3)c(C)cc2n1,–,2,260,–,–
C#CCN(Cc1ccc2nc(C)nc(O)c2c1)c1ccc(C(=O)N[C@@H](CCC(=O)N[C@H](CCC(=O)O)C(=O)O)C(=O)O)c(F)c1,7800,1.9,210,220,–
CCN(Cc1ccc2nc(C)nc(O)c2c1)c1ccc(C(=O)N[C@@H](CCC(=O)N[C@H](CCC(=O)O)C(=O)O)C(=O)O)cc1,–,17,3600,–,–
C#CCN(Cc1ccc2nc(C)nc(O)c2c1)c1ccc(C(=O)N[C@@H](CCC(=O)N[C@H](CCCC(=O)O)C(=O)O)C(=O)O)cc1,27000,–,–,220,"concentration (Mus musculus): 31 µM; IC50 (L1210 (RD1694) [7]; Mus musculus, L1210 (RD1694)): 440 nM; IC50 (L1210 [8]; Mus musculus, L1210): 80 nM; IC50 (L1210 [8]; l1210): 110 nM; IC50 (L1210 (RD1694) [6]; Mus musculus, L1210 (RD1694)): 420 nM"
C#CCN(Cc1ccc2nc(C)nc(O)c2c1)c1ccc(C(=O)N[C@@H](CCC(=O)N[C@@H](CCC(=O)O)C(=O)O)C(=O)O)cc1 [listing 2 of 2 here],–,–,–,–,IC50 (L1210 (RD1694) [7]; l1210 (rd1694)): 2900 nM; IC50 (WIL2; wil2): 90 nM and 74 nM; IC50 (L1210 (1565) [1]; l1210 (1565)): 5000 nM; IC50 (L1210 [4]; l1210): 160 nM
C#CCN(Cc1cc2c(O)nc(C)nc2cc1C)c1ccc(C(=O)N[C@@H](CCC(=O)N[C@H](CCC(=O)O)C(=O)O)C(=O)O)c(F)c1,6800,0.4,200,170,concentration (Mus musculus): 32 µM; IC50 (WIL2; wil2): 93 nM; IC50 (L1210 (1565) [1]; l1210 (1565)): 8700 nM; Ki (Thymidylate synthase [3]): 0.19 nM

# The next lines start with results.
"IC50 (L1210 (1565) [1]; Mus musculus, L1210 (1565)) [nM]",IC50 (Thymidylate synthase [2]) [nM],"IC50 (L1210 [4]; Mus musculus, L1210) [nM]",Compound,"IC50 (WIL2; Homo sapiens, WIL2) [nM]",also measured
12000,0.56,130,C#CCN(Cc1cc2c(O)nc(C)nc2cc1C)c1ccc(C(=O)N[C@@H](CCC(=O)N[C@H](CCCC(=O)O)C(=O)O)C(=O)O)c(F)c1,300,IC50 (WIL2; wil2): 190 nM; IC50 (L1210 (1565) [1]; l1210 (1565)): 8100 nM; Ki (Thymidylate synthase [3]): 0.12 nM
–,4.6,580,Cc1nc(O)c2cc(CN(C)c3ccc(C(=O)N[C@@H](CCC(=O)N[C@H](CCC(=O)O)C(=O)O)C(=O)O)cc3)c(C)cc2n1,280,IC50 (L1210 (1565) [5]): 19000 nM
–,13,620,C#CCN(Cc1ccc2nc(C)nc(O)c2c1)c1ccc(C(=O)N[C@@H](CCC(=O)N[C@@H](C)C(=O)O)C(=O)O)cc1,–,"IC50 (L1210 (RD1694) [6]; Mus musculus, L1210 (RD1694)): 2100 nM; IC50 (L1210 (RD1694) [6]; l1210 (rd1694)): 1600 nM; IC50 (L1210 [4]; l1210): 790 nM"
15000,–,–,C#CCN(Cc1ccc2nc(C)nc(O)c2c1)c1ccc(C(=O)N[C@@H](CCC(=O)N[C@H](CCC(=O)O)C(=O)O)C(=O)O)cc1,150,"concentration (Mus musculus): 34 µM; IC50 (L1210 (RD1694) [7]; Mus musculus, L1210 (RD1694)): 680 nM"
–,12,430,C#CCN(Cc1ccc2nc(C)nc(O)c2c1)c1ccc(C(=O)N[C@@H](CCC(=O)N[C@H](C)C(=O)O)C(=O)O)cc1,150,"IC50 (L1210 (RD1694) [7]; Mus musculus, L1210 (RD1694)): 880 nM; IC50 (L1210 (1565) [5]): 16000 nM"
100000,–,1300,C#CCN(Cc1ccc2nc(C)nc(O)c2c1)c1ccc(C(=O)N[C@H](CCC(=O)N[C@H](CCC(=O)O)C(=O)O)C(=O)O)cc1,1400,–
–,18,4400,C#CCN(Cc1ccc2nc(C)nc(O)c2c1)c1ccc(C(=O)N[C@@H](CCC(=O)N[C@@H](Cc2ccccc2)C(=O)O)C(=O)O)cc1,–,"IC50 (L1210 (RD1694) [7]; Mus musculus, L1210 (RD1694)): 8900 nM"
> 10000,30,2100,C#CCN(Cc1ccc2nc(C)nc(O)c2c1)c1ccc(C(=O)N[C@@H](CCC(=O)NC(Cc2ccccc2)C(=O)O)C(=O)O)cc1 (stereo partly specified),–,–
